ChEMBL document CHEMBL1158785, “Polyoxygenated steroids from the gorgonian Isis hippuris” (J Nat Prod, 2005)
≈ marks a conversion by molar mass, not a printed value.

Experiments:
HepG2 = test: Cytotoxicity against human HepG2 cells after 3 days by MTT assay; assay type: functional, cell-based; settings: HepG2, 72 h
In short: (§1)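 Freshly trypsinized cells seeded at 5000-10 000 per well, compounds added from DMSO-diluted stock; 3 days culture. Attached cells then given MTT (0.5 mg/mL, 1 h), formazan dissolved in DMSO, absorbance read at 550 nm. IC50 taken as concentration reducing cell growth by 50%.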

MCF7 = test: Cytotoxicity against human MCF7 cells after 3 days by MTT assay; assay type: functional, cell-based; settings: MCF7, 72 h; in short: as §1
MDA-MB-231 = test: Cytotoxicity against human MDA-MB-231 cells after 3 days by MTT assay; assay type: functional, cell-based; settings: MDA-MB-231, 72 h; in short: as §1
[1] = Cytotoxicity against human Hep3B cells after 3 days by MTT assay; assay type: functional, cell-based, Hep 3B2; settings: 72 h; in short: as §1

| Structure (SMILES) | IC50 (HepG2) [µg/mL] | IC50 (MCF7) [µg/mL] | IC50 (MDA-MB-231) [µg/mL] | IC50 [1] [µg/mL] |
| --- | --- | --- | --- | --- |
| CC(=O)O[C@@H]1CC[C@@]2(C)[C@@H](CC[C@@H]3[C@@H]2[C@@H](O)C[C@]24C(=O)O[C@]5(C)[C@H]2[C@H](C[C@@H]34)O[C@]52C[C@H](C)C(C)(C)O2)C1 | > 20 | > 20 | > 20 | – |
| CC(=O)O[C@@H]1C[C@@]2(C)[C@@H](CC[C@@H]3[C@@H]2[C@@H](O)C[C@@]2(C)[C@H]3C[C@@H]3O[C@@]4(C[C@H](C)C(C)(C)O4)[C@](C)(O)[C@@H]32)C[C@@H]1O | 0.56 (≈ 1.08 µM) | 0.53 (≈ 1.02 µM) | 0.41 (≈ 0.787 µM) | 0.1 (≈ 0.192 µM) |
| C[C@H]1C[C@]2(O[C@H]3C[C@H]4[C@@H]5CC[C@H]6C[C@H](O)[C@H](O)C[C@]6(C)[C@H]5[C@@H](O)C[C@@]45C(=O)O[C@]2(C)[C@@H]35)OC1(C)C | > 30 | > 30 | > 30 | 23.8 (≈ 48.6 µM) |
| CC(=O)O[C@H]1C[C@@H]2CC[C@@H]3[C@H]([C@@H](O)C[C@]45C(=O)O[C@]6(C)[C@H]4[C@H](C[C@@H]35)O[C@]63C[C@H](C)C(C)(C)O3)[C@@]2(C)C[C@H]1OC(C)=O | > 20 | 19.6 (≈ 34.1 µM) | > 20 | – |
| C[C@H]1C[C@]2(O[C@H]3C[C@H]4[C@@H]5CC[C@H]6C[C@H](O)[C@H](O)C[C@]6(C)[C@H]5[C@@H](O)C[C@]4(C)[C@H]3[C@@]2(C)O)OC1(C)C | 0.62 (≈ 1.3 µM) | 0.59 (≈ 1.23 µM) | 0.75 (≈ 1.57 µM) | 0.77 (≈ 1.61 µM) |
| C[C@H]1C[C@]2(O[C@H]3C[C@H]4[C@@H]5CC[C@H]6C[C@H](O)CC[C@]6(C)[C@H]5[C@@H](O)C[C@@]45C(=O)O[C@]2(C)[C@@H]35)OC1(C)C | > 20 | > 20 | > 20 | – |
| CC(=O)O[C@@H]1CC[C@@]2(C)[C@@H](CC[C@@H]3[C@@H]2[C@@H]2C[C@]45[C@H](O2)O[C@]2(C)[C@H]4[C@H](C[C@@H]35)O[C@]23C[C@H](C)C(C)(C)O3)C1 | > 20 | > 20 | > 20 | – |
| CC(=O)O[C@H]1C[C@@H]2CC[C@@H]3[C@H]([C@@H]4C[C@]56[C@H](O4)O[C@]4(C)[C@H]5[C@H](C[C@@H]36)O[C@]43C[C@H](C)C(C)(C)O3)[C@@]2(C)C[C@H]1OC(C)=O | > 20 | > 20 | > 20 | – |
| CC(=O)O[C@H]1C[C@@H]2CC[C@@H]3[C@H]([C@@H](O)C[C@]45[C@H](O)O[C@]6(C)[C@H]4[C@H](C[C@@H]35)O[C@]63C[C@H](C)C(C)(C)O3)[C@@]2(C)C[C@H]1OC(C)=O | > 20 | 11.4 (≈ 19.7 µM) | > 20 | – |
| CC(=O)O[C@H]1C[C@@H]2CC[C@@H]3[C@H]([C@@H](O)C[C@@]4(C)[C@H]3C[C@@H]3O[C@]5(C[C@H](C)C(C)(C)O5)[C@](C)(O)[C@@H]34)[C@@]2(C)C[C@H]1O | 2.06 (≈ 3.96 µM) | 2.41 (≈ 4.63 µM) | 0.74 (≈ 1.42 µM) | 1.46 (≈ 2.8 µM) |
| CC(=O)O[C@H]1C[C@@H]2CC[C@@H]3[C@H]([C@@H](O)C[C@@]4(C)[C@H]3C[C@@H]3O[C@@]5(C[C@H](C)C(C)(C)O5)[C@](C)(O)[C@@H]34)[C@@]2(C)C[C@H]1O | 0.72 (≈ 1.38 µM) | 1.07 (≈ 2.05 µM) | 0.21 (≈ 0.403 µM) | 0.46 (≈ 0.883 µM) |
| CC(=O)O[C@@H]1C[C@@]2(C)[C@@H](CC[C@@H]3[C@@H]2[C@@H](O)C[C@]24C(=O)O[C@]5(C)[C@H]2[C@H](C[C@@H]34)O[C@]52C[C@H](C)C(C)(C)O2)C[C@@H]1O | 27.6 (≈ 51.8 µM) | > 30 | > 30 | > 30 |
| CC(=O)O[C@@H]1C[C@@]2(C)[C@@H](CC[C@@H]3[C@@H]2[C@@H](O)C[C@@]2(C)[C@H]3C[C@@H]3O[C@]4(C[C@H](C)C(C)(C)O4)[C@](C)(O)[C@@H]32)C[C@@H]1O [EPIHIPPURIN 1] | 4.64 (≈ 8.91 µM) | 4.54 (≈ 8.72 µM) | 2.64 (≈ 5.07 µM) | 0.68 (≈ 1.31 µM) |
| C[C@H]1C[C@]2(O[C@H]3C[C@H]4[C@@H]5CC[C@H]6C[C@H](O)CC[C@]6(C)[C@H]5[C@@H](O)C[C@]4(C)[C@H]3[C@@]2(C)O)OC1(C)C [EPIHIPPURISTANOL] | 0.08 (≈ 0.173 µM) | 0.2 (≈ 0.432 µM) | 0.13 (≈ 0.281 µM) | 0.1 (≈ 0.216 µM) |
| CC(=O)O[C@@H]1CC[C@@]2(C)[C@@H](CC[C@@H]3[C@@H]2[C@@H](O)C[C@]24[C@H](O)O[C@]5(C)[C@H]2[C@H](C[C@@H]34)O[C@]52C[C@H](C)C(C)(C)O2)C1 [HIPPURISTANOHEMIACETAL] | > 20 | 12.7 (≈ 24.5 µM) | > 20 | – |
